Converted amounts (≈) assume the structure as drawn.
System: Trichophyton mentagrophytes
Assay: Antifungal activity against Trichophyton mentagrophytes ATCC 9533
Assay type: functional
Method in brief: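 Microbial assay against Trichophyton mentagrophytes ATCC 9533. Compounds were tested at concentrations from 10 μg/mL to 10 ng/mL.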

SMILES	MIC
CC[C@@H](O)C[C@@H]1O[C@@]2(CC[C@@H]1C)C[C@@H]1OC(=O)/C=C/[C@H](C)[C@@H](O)[C@@H](C)[C@H](O)C[C@H](OC)C[C@H](O)[C@H](C)[C@H](O)CC/C=C/C=C/[C@H](CC)CC[C@H](O2)[C@H]1CCCO	1 µg/mL (≈ 1.26 µM)
CC[C@@H]1/C=C/C=C/C[C@H](C)[C@H](O)[C@](C)(O)C(=O)[C@H](C)[C@@H](O)[C@H](C)C(=O)[C@H](C)[C@@H](O)[C@H](C)/C=C/C(=O)O[C@H]2[C@@H](C)[C@@H](CC1)O[C@@]1(CC[C@@H](C)[C@@H](C[C@H](C)O)O1)[C@@H]2C [OLIGOMYCIN A]	10 µg/mL (≈ 12.6 µM)
CC[C@H]1/C=C/C=C/CC[C@@H](O)[C@@H](C)[C@@H](O)C[C@@H](OC)C[C@@H](O)[C@H](C)[C@H](O)[C@@H](C)/C=C/C(=O)O[C@H]2C[C@@]3(CC[C@H](C)[C@H](C[C@@H](C)O)O3)O[C@@H](CC1)[C@H]2CCC(C)O (stereo not given in full)	3 µg/mL (≈ 3.77 µM)
CCCCC[C@H]1[C@@H]2C[C@@]3(CC[C@H](C)[C@H](C[C@@H](C)O)O3)O[C@H]1CC[C@@H](CC)/C=C/C=C/CC[C@@H](O)[C@@H](C)[C@@H](O)C[C@@H](OC)C[C@@H](O)[C@H](C)[C@H](O)[C@@H](C)/C=C/C(=O)O2	3 µg/mL (≈ 3.78 µM)

The remaining lines, values ahead:

MIC	SMILES
3 µg/mL (≈ 3.92 µM)	CCC[C@H]1[C@@H]2C[C@@]3(CC[C@H](C)[C@H](C[C@@H](C)O)O3)O[C@H]1CC[C@@H](CC)/C=C/C=C/CC[C@@H](O)[C@@H](C)[C@@H](O)C[C@@H](OC)C[C@@H](O)[C@H](C)[C@H](O)[C@@H](C)/C=C/C(=O)O2
3 µg/mL (≈ 3.84 µM)	CC[C@H]1/C=C/C=C/CC[C@@H](O)[C@@H](C)[C@@H](O)C[C@@H](OC)C[C@@H](O)[C@H](C)[C@H](O)[C@@H](C)/C=C/C(=O)O[C@H]2C[C@@]3(CC[C@H](C)[C@H](C[C@@H](C)O)O3)O[C@@H](CC1)[C@H]2CCCO [NEOMACLAFUNGIN A]
1 µg/mL (≈ 1.33 µM)	CC[C@H]1/C=C/C=C/CC[C@@H](O)[C@@H](C)[C@@H](O)C[C@@H](OC)C[C@@H](O)[C@H](C)[C@H](O)[C@@H](C)/C=C/C(=O)O[C@H]2C[C@@]3(CC[C@H](C)[C@H](C[C@@H](C)O)O3)O[C@@H](CC1)[C@H]2CC
1 µg/mL (≈ 1.24 µM)	CC[C@@H](O)C[C@@H]1O[C@@]2(CC[C@@H]1C)C[C@@H]1OC(=O)/C=C/[C@H](C)[C@@H](O)[C@@H](C)[C@H](O)C[C@H](OC)C[C@H](O)[C@H](C)[C@H](O)CC/C=C/C=C/[C@H](CC)CC[C@H](O2)[C@H]1CCC(C)O (stereo not given in full)
3 µg/mL (≈ 3.85 µM)	CCC[C@H]1[C@@H]2C[C@@]3(CC[C@H](C)[C@H](C[C@H](O)CC)O3)O[C@H]1CC[C@@H](CC)/C=C/C=C/CC[C@@H](O)[C@@H](C)[C@@H](O)C[C@@H](OC)C[C@@H](O)[C@H](C)[C@H](O)[C@@H](C)/C=C/C(=O)O2
3 µg/mL (≈ 3.85 µM)	CCCC[C@H]1[C@@H]2C[C@@]3(CC[C@H](C)[C@H](C[C@@H](C)O)O3)O[C@H]1CC[C@@H](CC)/C=C/C=C/CC[C@@H](O)[C@@H](C)[C@@H](O)C[C@@H](OC)C[C@@H](O)[C@H](C)[C@H](O)[C@@H](C)/C=C/C(=O)O2
